According to article PMC6512341 (ACS chemical neuroscience, 2018):

Assays:
[1] = Brain/plasma pilot PK studies of TubA; format: in vivo; conditions: IV administration, WT mice
[2] = cited from earlier work
HDAC6 [3] = target: T1, HDAC6 (Homo sapiens, UniProt Q9UBN7); test: HDAC1–11 enzyme assays; format: biochemical; conditions: for HDAC6 activity (in words): Figure 1a, compared with phenylhydroxamate 1
T1 sequence (Q9UBN7 1-1215): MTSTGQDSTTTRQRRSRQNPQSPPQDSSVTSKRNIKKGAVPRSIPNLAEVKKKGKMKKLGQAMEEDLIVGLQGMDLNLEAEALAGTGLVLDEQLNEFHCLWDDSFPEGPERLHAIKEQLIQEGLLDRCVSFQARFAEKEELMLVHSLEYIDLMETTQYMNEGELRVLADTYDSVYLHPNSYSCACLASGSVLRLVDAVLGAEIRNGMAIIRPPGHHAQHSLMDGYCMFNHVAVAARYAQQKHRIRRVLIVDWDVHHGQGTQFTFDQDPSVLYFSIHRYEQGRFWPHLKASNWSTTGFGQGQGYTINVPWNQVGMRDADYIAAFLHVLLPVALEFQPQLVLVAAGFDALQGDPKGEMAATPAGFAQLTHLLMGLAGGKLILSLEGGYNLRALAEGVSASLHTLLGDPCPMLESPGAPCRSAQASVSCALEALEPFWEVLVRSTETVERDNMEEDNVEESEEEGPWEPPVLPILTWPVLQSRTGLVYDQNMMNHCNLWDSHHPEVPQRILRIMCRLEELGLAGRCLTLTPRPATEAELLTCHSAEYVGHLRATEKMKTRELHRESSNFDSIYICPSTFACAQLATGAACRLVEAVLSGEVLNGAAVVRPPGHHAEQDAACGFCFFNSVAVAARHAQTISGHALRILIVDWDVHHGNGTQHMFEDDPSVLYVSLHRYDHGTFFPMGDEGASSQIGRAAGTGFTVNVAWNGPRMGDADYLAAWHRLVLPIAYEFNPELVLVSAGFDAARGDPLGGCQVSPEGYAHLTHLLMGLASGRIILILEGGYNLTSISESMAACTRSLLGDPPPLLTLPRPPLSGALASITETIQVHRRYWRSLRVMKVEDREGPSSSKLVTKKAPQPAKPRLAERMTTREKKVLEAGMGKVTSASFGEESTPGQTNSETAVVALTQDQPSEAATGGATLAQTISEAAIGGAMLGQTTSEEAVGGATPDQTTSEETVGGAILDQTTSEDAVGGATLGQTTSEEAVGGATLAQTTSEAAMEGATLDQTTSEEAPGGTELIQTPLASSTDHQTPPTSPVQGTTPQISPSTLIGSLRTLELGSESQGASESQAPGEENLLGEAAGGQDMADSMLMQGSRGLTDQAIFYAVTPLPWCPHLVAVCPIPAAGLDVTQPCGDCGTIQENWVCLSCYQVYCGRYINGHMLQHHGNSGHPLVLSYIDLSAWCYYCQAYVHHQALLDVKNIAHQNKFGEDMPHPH

MDCK-MDR1 cell line = test: Permeability studies in MDCK-MDR1 cells; format: in vitro ADME; conditions: MDCK-MDR1 cell line
MDR1 = test: Permeability studies in MDCK-MDR1 cells; format: in vitro ADME; conditions: dog, MDCK-MDR1
acetylated α-tubulin [4] = test: α-Tubulin acetylation studies in HEK293 cells; format: cell-based; conditions: tested at 0.01, 0.1, 1, and 10 μM
Outline: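 HEK293 cells plated 24 h ahead and treated at 70% confluency with 10 nM–10 µM. Lysed in MPER with protease inhibitors; 2 µg protein boiled, run on 12% gel, transferred to PVDF. Blocked in 5% milk/TBST; anti-acetyl-tubulin 1:3000 overnight at 4 °C, then HRP secondary 1:5000; ECL. Reprobed for total α-tubulin at 1:1000. Densitometric ratio normalized to 10 µM reference HDAC6 inhibitor; n = 3–4; one-way ANOVA vs vehicle.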

MDR1 (P-gp) = test: Permeability studies in MDCK-MDR1 cells; format: in vitro ADME; conditions: dog, MDCK-MDR1, efflux ratio, MDCK-MDR1 cell line
class IIa isoforms = test: HDAC1–11 enzyme assays; format: biochemical, human; conditions: Figure 2b and c
Outline: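 Human full-length recombinant HDAC4, 5, 7 and 9 with fluorogenic Ac-LGK(TFA)-AMC substrate. Enzyme–compound preincubation 5–10 min, then 2 h at 30 °C. Developer added; fluorescence read at plateau. 10-dose, 3-fold dilutions from 30 µM, in duplicate. IC50 from sigmoidal fit.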

HDAC6 [5] = conditions: cited from earlier work; for activity against HDAC6 (in words) / selectivity over HDAC1 (in words): Figure 1a
acetylated histone 3 = test: Histone acetylation in N2a cells; format: cell-based; conditions: compared to vehicle
Outline: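 N2a cells treated at 1 µM or 10 nM; reference HDAC inhibitors served as positive controls. Histones extracted by kit; protein by micro BCA. Samples denatured in reducing buffer at 95 °C for 5 min and blotted to PVDF. Blocked in 5% BSA/TBST 1 h at RT; primaries overnight: acetyl-H3 K9+K14 1:1000, histone 4 1:1000. Ratios normalized to vehicle; n = 4; one-way ANOVA vs vehicle.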

acetylated α-tubulin [6] = test: α-Tubulin acetylation in N2a cells; format: cell-based; conditions: compared to vehicle

SMILES	efflux ratio (MDCK-MDR1 cell line)	Papp A→B at 2 h (MDR1)	Papp B→A at 2 h (MDR1)	efflux ratio at 2 h (MDR1 (P-gp))	further results
CN1CCc2c(c3ccccc3n2Cc2ccc(C(=O)NO)cc2)C1 [TubA, tubastatin A, reference compound]	9.83	2 ×10⁻⁶ cm/s	19.7 ×10⁻⁶ cm/s	–	brain/plasma ratio ([1]; 8 min): 0.15; brain/plasma ratio ([1]; 60 min): 0.86; AUCbrain/AUCplasma [2]: 0.18; selectivity against HDAC8 (in words) (HDAC6 [3]; Figure 2b and c): poorer selectivity; selectivity against the class I HDACs 1, 2, and 3 (in words) (HDAC6 [3]; Figure 2b and c): high selectivity
O=C(NO)c1ccc(CN2CCc3ccc(Cl)cc32)cc1 [Compound 10, 4-[(6-Chloroindolin-1-yl)methyl]-N-hydroxybenzamide]	0.62	9.14 ×10⁻⁶ cm/s	5.54 ×10⁻⁶ cm/s	< 1	concentration at which acetylated α-tubulin levels are elevated (acetylated α-tubulin [4]): 1 µM
Cc1nc2ccccc2n1Cc1ccc(C(=O)NO)cc1F [Compound 9, 3-Fluoro-N-hydroxy-4-[(2-methyl-1-benzimidazolyl)methyl]-benzamide]	4.23	3.89 ×10⁻⁶ cm/s	13.2 ×10⁻⁶ cm/s	> 2.5	activity against the class IIa isoforms (in words) (class IIa isoforms): strong activity
O=C(NO)c1ccc(Cn2cccn2)cc1 [Compound 6, 4-(1-Pyrazolylmethyl)-N-hydroxybenzamide]	0.70	–	–	–	concentration at which acetylated α-tubulin levels are elevated (acetylated α-tubulin [4]): 10 µM; Papp(A−B) (MDCK-MDR1 cell line): 7.35 10^−6, cm/s; Papp(B−A) (MDCK-MDR1 cell line): 5.24 10^−6, cm/s
O=C(NO)c1ccc(CN2CCc3ccc(F)cc32)cc1 [Compound 11, 4-[(6-Fluoroindolin-1-yl)methyl]-N-hydroxybenzamide]	1.05	10.5 ×10⁻⁶ cm/s	11.1 ×10⁻⁶ cm/s	< 1	concentration at which acetylated α-tubulin levels are elevated (acetylated α-tubulin [4]): 1 µM
O=C(NO)c1ccc(Cn2ccc3ccccc32)cc1 [Compound 5, 4-(1-Indolylmethyl)-N-hydroxybenzamide]	–	–	–	–	activity against HDAC6 (in words) (HDAC6 [5]): nanomolar activity; selectivity over HDAC1 (in words) (HDAC6 [5]): high selectivity
CN(C)c1ccc(Cc2ccc(C(=O)NO)cc2)cc1 [Compound 7, 4-[4-(Dimethylamino)benzyl]-N-hydroxybenzamide]	0.63	17.6 ×10⁻⁶ cm/s	11 ×10⁻⁶ cm/s	< 1	concentration at which acetylated α-tubulin levels are elevated (acetylated α-tubulin [4]): 10 µM
O=C(NO)c1ccc(CN2CCCC2)cc1 [Compound 3, N-Hydroxy-4-(pyrrolidin-1-ylmethyl)benzamide]	–	–	–	–	HDAC6 activity (in words) (HDAC6 [3]): reduced HDAC6 activity
O=C(NO)c1ccccc1 [Compound 1, phenylhydroxamate, reference compound]	–	–	–	–	selectivity over class I HDACs (HDAC6 [5]): more than 10 fold; IC50 (HDAC6 [5]; read-out: IC50 against HDAC6): 115 nM
Cc1nc2ccc(F)cc2n1Cc1ccc(C(=O)NO)cc1 [Compound 8, 4-[(6-Fluoro-2-methyl-1-benzimidazolyl)methyl]-N-hydroxybenzamide]	3.23	4.44 ×10⁻⁶ cm/s	13.4 ×10⁻⁶ cm/s	> 2.5	activity against the class IIa isoforms (in words) (class IIa isoforms): strong activity
Cn1c(NCc2ccc(C(=O)NO)cc2)nc2ccccc21 [Compound 12, N-Hydroxy-4-[[(1-methyl-1H-benz[d]imidazol-2-yl)amino]-methyl]benzamide]	2.95	0.66 ×10⁻⁶ cm/s	2.05 ×10⁻⁶ cm/s	> 2.5	–
O=C(NO)c1ccc(Cn2cccc2)cc1 [Compound 4, 4-(1-Pyrrolylmethyl)-N-hydroxybenzamide]	–	–	–	–	activity against HDAC6 (in words) (HDAC6 [5]): nanomolar activity; selectivity over HDAC1 (in words) (HDAC6 [5]): high selectivity
CCN(CC)Cc1ccc(C(=O)NO)cc1 [Compound 2, 4-[(Diethylamino)methyl]-N-hydroxybenzamide]	–	–	–	–	HDAC6 activity (in words) (HDAC6 [3]): reduced HDAC6 activity
CC(/C=C/C(=O)NO)=C\[C@@H](C)C(=O)c1ccc(N(C)C)cc1 [TSA, Trichostatin A, reference compound]	–	–	–	–	levels of acetylated histone 3 to histone 4 (acetylated histone 3): increased levels of both acetylated α-tubulin and acetylated histone H3 significantly; ratio of acetylated α-tubulin to α-tubulin (acetylated α-tubulin [6]): increased levels of both acetylated α-tubulin and acetylated histone H3 significantly
